SMILES strings stand for the structures. Some results are limits rather than exact numbers.

Consider 16 molecules from ChEMBL document CHEMBL1136777, “Synthesis, anticancer activity, and inhibition of tubulin polymerization by conformationally restricted analogues of lavendustin A” (J Med Chem, 2003).

For one test, the system named is DU-145. Kind of test: Antiproliferative activity against human prostate DU-145 cell line. In kind it is functional. In outline:
(§1)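 Adherent lines grown in RPMI 1640 with 5% fetal bovine serum and 2 mM L-glutamine, plated at 5000–40 000 cells/well and preincubated 24 h. Five drug concentrations were added for 48 h at 37 °C. Cells were fixed with cold TCA (10% final), stained with sulforhodamine B, and read at 515 nm. GI50 is the concentration giving 50% reduction in net protein increase relative to time-zero wells.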

In the next test the test system is SN12C. The experiment in a line: Antiproliferative activity against human renal SN12C cell line. In kind it is functional. In outline: as §1
The test system of a further test is SF-539. Kind of test: Antiproliferative activity against human CNS SF-539 cell line. In kind it is functional. In outline:
as §1

A short description of test [1]: Mean graph midpoint for growth inhibition of all human cancer cells was determined. In kind it is functional, Cancer cell lines. On the set-up: unit: µM. In outline:
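Average of GI50 values over about 55 cell lines from the 48-h sulforhodamine B growth assay. Test range was 10^-4 to 10^-8 M, and values beyond it were set to those limits. Compounds with a first MGM of 10 μM or less were tested a second time and a standard deviation was calculated.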

The next test deals with HCT-116. The experiment in a line: Antiproliferative activity against human colon HCT116 cell line. In kind it is functional. In outline:
as §1

For the next test, the system named is OVCAR-3. Kind of test: Antiproliferative activity against human ovarian OVCAR-3 cell line. In kind it is functional. In outline:
as §1

The target in another test is Tubulin (Bos taurus, UniProt Q6B856+Q862F3). The experiment in a line: Inhibition of tubulin polymerization was determined at 1.2 mg/mL concentration. In kind it is functional.
Sequence of Tubulin (Q6B856 whole entry): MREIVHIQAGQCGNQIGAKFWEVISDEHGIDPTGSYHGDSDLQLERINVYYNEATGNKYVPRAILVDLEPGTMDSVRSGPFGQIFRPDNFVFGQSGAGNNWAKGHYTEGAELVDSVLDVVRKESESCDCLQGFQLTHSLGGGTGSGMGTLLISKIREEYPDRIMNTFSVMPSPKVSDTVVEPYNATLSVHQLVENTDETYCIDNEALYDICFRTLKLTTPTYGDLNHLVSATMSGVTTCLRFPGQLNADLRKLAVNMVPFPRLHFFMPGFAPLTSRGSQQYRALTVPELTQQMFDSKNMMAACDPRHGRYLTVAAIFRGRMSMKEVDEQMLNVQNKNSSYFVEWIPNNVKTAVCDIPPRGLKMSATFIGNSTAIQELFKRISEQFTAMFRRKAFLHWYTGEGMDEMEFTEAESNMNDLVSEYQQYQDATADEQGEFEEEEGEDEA
Sequence of Tubulin (Q862F3 whole entry): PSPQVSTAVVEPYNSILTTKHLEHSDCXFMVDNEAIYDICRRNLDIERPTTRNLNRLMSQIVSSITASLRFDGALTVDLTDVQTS
A further test has as its system HOP-62. Kind of test: Antiproliferative activity against human lung HOP-62 cell line. In kind it is functional. In outline: as §1
Another test relates to UACC-62. Kind of test: Antiproliferative activity against human melanoma UACC-62 cell line. In kind it is functional. In outline:
as §1

Test [2] concerns MDA-MB-435 (Homo sapiens). The experiment in a line: Antiproliferative activity against human breast MDA-MB-435 cell line.
Another test deals with CCRF-CEM. The experiment in a line: Antiproliferative activity against human leukemia CCRF-CEM cell line. In kind it is functional. In outline: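 Suspension leukemia line grown in RPMI 1640 with 5% fetal bovine serum and 2 mM L-glutamine and preincubated 24 h. Drug was given at five concentrations for 48 h at 37 °C. Settled cells were fixed with 80% TCA (16% final), stained with sulforhodamine B, and read at 515 nm. GI50 was set at 50% reduction in net protein increase versus time-zero wells.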

In the case of `COC(=O)c1cc(/C=C\c2cc(OC)ccc2OC)ccc1OC`, the GI50 (usually the concentration at which growth is held to half of that of the control) came out at 18.1 µM in the test with DU-145; 30.2 µM in the test on SN12C; 10.6 µM with SF-539; 20.1 µM with HCT-116; 4.9 µM in the test with OVCAR-3; 32.9 µM with HOP-62. Moreover, the GI50 came out at 14.8 µM in the test with UACC-62 and 10.9 µM in [2]. Moreover, in test [1], the MGM stood at 15.5. On Tubulin, the IC50 (in general, the concentration that gives 50% inhibition) was over 40 µM.

Consider `O=C(NCCc1ccccc1)c1cc(CCc2cc(O)ccc2O)ccc1O`, for which the GI50 with DU-145 worked out at 14.5 µM; in the test with SN12C it was 49.8 µM; in the test with HCT-116, 12.5 µM; in the test on OVCAR-3, 4.4 µM; in the test with HOP-62, 13.9 µM; in the test with UACC-62, 11 µM. In [2], this molecule showed a GI50 of 3.9 µM. Also, the MGM in [1] turned out to be 6.4. The same molecule displayed an IC50 against Tubulin of 5.5 µM.

In the case of `COC(=O)c1cc(C#Cc2cc(OC)ccc2OC)ccc1OC`, the 50% growth inhibitory concentration (GI50) is 43.6 µM in the test on DU-145; 37.9 µM in the test with SN12C; 81.1 µM in the test with SF-539; 37.7 µM with HCT-116; 13.6 µM in the test on OVCAR-3; 36.8 µM in the test on CCRF-CEM. In addition, the results for the GI50 (in the test with UACC-62; in test [2]) were 29.3 µM and over 100 µM, respectively. Moreover, in [1], the MGM was 30.9. The IC50 at Tubulin was over 40 µM.

On Tubulin, `CCCCCCNC(=O)c1cc(/C=C/c2cc(O)ccc2O)ccc1O` yielded an IC50 of 5 µM.

Turning to `O=C(NCCc1ccccc1)c1cc(/C=C/c2cc(O)ccc2O)ccc1O`, the GI50 was 10.1 µM in the test with DU-145; 5.1 µM in the test with SN12C; 2.4 µM with SF-539; 1.8 µM in the test on HCT-116; 2.9 µM in the test with OVCAR-3; 2.1 µM in the test with CCRF-CEM. Besides, the GI50 with HOP-62 came to 9.3 µM; in the test on UACC-62, 2 µM; in [2] it was 4 µM. In test [1], this molecule returned an MGM of 3.8. At Tubulin, this molecule showed an IC50 of 4 µM.

For `O=C(NCCc1ccc(F)cc1)c1cc(/C=C/c2cc(O)ccc2O)ccc1O`, the GI50 came out at 11 µM in the test on DU-145; 5.6 µM with SN12C; 2.2 µM with SF-539; 1.9 µM in the test with HCT-116; 2.7 µM in the test with OVCAR-3; 1.8 µM with CCRF-CEM. The GI50 in the test on HOP-62 is 8.8 µM; in the test with UACC-62 it was 2.1 µM; in test [2] it was 3.8 µM. Moreover, in test [1], the MGM turned out to be 3.5. Moreover, at Tubulin, the IC50 turned out to be 2.9 µM.

On to `COc1ccc(OC)c(CC(=O)c2ccc(O)c(C(=O)NCCc3ccc(F)cc3)c2)c1`, for which the GI50 in the test with DU-145 stood at 1.7 µM; with SN12C it was 4.3 µM; in the test with HCT-116 it was 4 µM; in the test with OVCAR-3, 1.4 µM; in the test on CCRF-CEM, 2.4 µM; with HOP-62, 1.5 µM. Besides, the GI50 was found to be 4 µM with UACC-62 and 0.6 µM in [2]. Moreover, the MGM in [1] is listed as 3.6. At Tubulin, the IC50 stood at 1.4 µM.

As to `COc1ccc(OC)c(CCc2ccc(O)c(C(=O)NCCc3ccc(F)cc3)c2)c1`, the GI50 was 4.2 µM in the test on DU-145; 15.8 µM with SN12C; 3.2 µM in the test with SF-539; 5.3 µM in the test with HCT-116; 3.2 µM with OVCAR-3; 3.2 µM in the test with CCRF-CEM. Further, the GI50 amounted to 15 µM in the test on HOP-62, 6.6 µM in the test with UACC-62 and 0.5 µM in [2]. The molecule further had an MGM in [1] of 6.9. Also, on Tubulin, the IC50 was determined as 1.4 µM.

As to `O=C(NCCc1ccc(F)cc1)c1cc(NCc2cc(O)ccc2O)ccc1O`, the GI50 in the test with DU-145 came out at 18 µM; in the test on SN12C, 7.7 µM; in the test on SF-539, 9.2 µM; in the test with HCT-116 it was 9.2 µM; in the test with OVCAR-3, 11 µM; in the test on CCRF-CEM it was 0.29 µM. Also, the values for the GI50 (with HOP-62; with UACC-62; in test [2]) were 12 µM, 7.8 µM and 13 µM, respectively. Further, the MGM in test [1] came out at 0.35. Further, the IC50 on Tubulin was found to be 6.4 µM.

With `O=C(NCCc1ccccc1)c1cc(/C=C\c2cc(O)ccc2O)ccc1O`, the GI50 in the test on DU-145 was found to be 1.8 µM; with SN12C, 6.8 µM; in the test on SF-539, 1.6 µM; in the test with HCT-116, 3.5 µM; in the test with OVCAR-3, 1 µM; in the test with CCRF-CEM, 0.2 µM. For the same molecule, the GI50 in the test on HOP-62 turned out to be 3 µM; in the test with UACC-62 it was 2.1 µM; in test [2] it was 1.7 µM. In [1], this molecule yielded an MGM of 1.4. This molecule showed an IC50 on Tubulin of 5.4 µM.

Take `COc1ccc(OC)c(C#Cc2ccc(OC)c(C(=O)NCCc3ccc(F)cc3)c2)c1`: the GI50 was over 100 µM in the test with DU-145; over 100 µM in the test with SN12C; 4.7 µM in the test on HCT-116; 4.7 µM in the test with CCRF-CEM; 4.9 µM with HOP-62; 6 µM with UACC-62. In addition, in test [2], halving of growth (GI50) required 1.2 µM. The molecule also gave an MGM in [1] of 11.5. For the same molecule, the IC50 on Tubulin was over 40 µM.

As for `COc1ccc(OC)c(C#Cc2ccc(OC)c(C(=O)O)c2)c1`, the GI50 came out at 26.9 µM in the test on DU-145; 38.2 µM in the test on SN12C; 38.5 µM in the test on SF-539; 32.3 µM in the test on HCT-116; 24.4 µM in the test with OVCAR-3; 55 µM in the test with CCRF-CEM. The GI50 in the test with HOP-62 stood at 25.6 µM; in the test on UACC-62 it was 22.6 µM; in [2] it was 8.8 µM. This molecule displayed an MGM in test [1] of 18.6. This molecule also had an IC50 against Tubulin of over 40 µM.

In the case of `CCCCCCNC(=O)c1cc(CCc2cc(O)ccc2O)ccc1O`, the GI50 in the test with DU-145 stood at 7.4 µM; with SN12C, 2.2 µM; in the test with SF-539, 2.2 µM; with HCT-116, 3.6 µM; in the test with OVCAR-3, 2.4 µM; in the test on CCRF-CEM, 5.1 µM. In addition, the figures for the GI50 (in the test with HOP-62; with UACC-62; in test [2]) were 7.4 µM, 3.3 µM and 3.2 µM, respectively. In [1], this molecule gave an MGM of 4.4. For the same molecule, the IC50 on Tubulin is 6.2 µM.

On to `COc1ccc(OC)c(/C=C\c2ccc(OC)c(C(=O)NCCc3ccccc3)c2)c1`, for which the GI50 in the test on DU-145 is over 100 µM; in the test on SN12C, over 100 µM; in the test on SF-539, over 100 µM; with HCT-116 it was 47.3 µM; in the test with OVCAR-3 it was 5 µM; with CCRF-CEM it was 12.3 µM. The GI50 in the test on HOP-62 was over 100 µM; in the test on UACC-62 it was 16.4 µM; in [2], 3 µM. The MGM in test [1] was determined as 38.9. On Tubulin, the IC50 was over 40 µM.

Regarding `COc1ccc(OC)c(C#Cc2ccc(OC)c(C(=O)NCCc3ccccc3)c2)c1`, the GI50 in the test on DU-145 was over 100 µM; with SN12C, over 100 µM; in the test with SF-539 it was over 100 µM; in the test with HCT-116, 12 µM; in the test with OVCAR-3, 6.7 µM; with HOP-62 it was over 100 µM. The GI50 with UACC-62 was determined as 24.4 µM; in test [2], 2.5 µM. The molecule also came in with an MGM in [1] of 40.7. Further, the IC50 against Tubulin is over 40 µM.

Consider `CCCCCCNC(=O)c1cc(/C=C\c2cc(O)ccc2O)ccc1O`, for which the GI50 came out at 10.5 µM in the test with DU-145; 11.6 µM in the test with SN12C; 3.3 µM with SF-539; 3.9 µM with HCT-116; 1.7 µM in the test with OVCAR-3; 1.2 µM with CCRF-CEM. Also, the GI50 in the test with HOP-62 turned out to be 8.3 µM; in the test on UACC-62 it was 5.8 µM; in [2], 4.5 µM. The MGM in test [1] worked out at 4.1. For the same molecule, it took 4.2 µM to reach half-maximal inhibition against Tubulin (IC50).
